BB579 growth dn = reduces growth of yeast BB579 in restrictive medium; S. cerevisiae BB579 growth, OD615, 48 h; inhibition, % at 10 µM; actives 0.51% (n = 140,000);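 active = inhibition above a set limit, 3 SD over the mean compound inhibition, cut at about 44% in these data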
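Test system: Saccharomyces cerevisiae DeaD strain BB579, replicative lifespan model yeast | Buffer or medium: Restrictive CSMM-D medium | Doses: One dose, 10 µM compound with 0.25% DMSO | Incubation: 48 h exposure, 30 °C | Detection: Culture absorbance at 615 nm | Control set: Amphotericin B at 10 µg/mL as positive control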
KCC2 mod = modulates chloride dependent transport by human KCC2; Q9H2X9; KCC2 cells, thallium flux FluoZin-2 fluorescence; B-score of Tl+ flux slope (higher = more flux/activation; lower = inhibition) at 10 µM; actives 2.2% (n = 190,000); AID 1456;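 active = thallium flux slope and its plate-corrected score both differing from the plate sample mean at a set confidence after two filtering rounds, in either direction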;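 also: slope of fluorescence scaled to starting intensity during 10 to 20 s after thallium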
Target sequence (Q9H2X9 whole entry, looked up): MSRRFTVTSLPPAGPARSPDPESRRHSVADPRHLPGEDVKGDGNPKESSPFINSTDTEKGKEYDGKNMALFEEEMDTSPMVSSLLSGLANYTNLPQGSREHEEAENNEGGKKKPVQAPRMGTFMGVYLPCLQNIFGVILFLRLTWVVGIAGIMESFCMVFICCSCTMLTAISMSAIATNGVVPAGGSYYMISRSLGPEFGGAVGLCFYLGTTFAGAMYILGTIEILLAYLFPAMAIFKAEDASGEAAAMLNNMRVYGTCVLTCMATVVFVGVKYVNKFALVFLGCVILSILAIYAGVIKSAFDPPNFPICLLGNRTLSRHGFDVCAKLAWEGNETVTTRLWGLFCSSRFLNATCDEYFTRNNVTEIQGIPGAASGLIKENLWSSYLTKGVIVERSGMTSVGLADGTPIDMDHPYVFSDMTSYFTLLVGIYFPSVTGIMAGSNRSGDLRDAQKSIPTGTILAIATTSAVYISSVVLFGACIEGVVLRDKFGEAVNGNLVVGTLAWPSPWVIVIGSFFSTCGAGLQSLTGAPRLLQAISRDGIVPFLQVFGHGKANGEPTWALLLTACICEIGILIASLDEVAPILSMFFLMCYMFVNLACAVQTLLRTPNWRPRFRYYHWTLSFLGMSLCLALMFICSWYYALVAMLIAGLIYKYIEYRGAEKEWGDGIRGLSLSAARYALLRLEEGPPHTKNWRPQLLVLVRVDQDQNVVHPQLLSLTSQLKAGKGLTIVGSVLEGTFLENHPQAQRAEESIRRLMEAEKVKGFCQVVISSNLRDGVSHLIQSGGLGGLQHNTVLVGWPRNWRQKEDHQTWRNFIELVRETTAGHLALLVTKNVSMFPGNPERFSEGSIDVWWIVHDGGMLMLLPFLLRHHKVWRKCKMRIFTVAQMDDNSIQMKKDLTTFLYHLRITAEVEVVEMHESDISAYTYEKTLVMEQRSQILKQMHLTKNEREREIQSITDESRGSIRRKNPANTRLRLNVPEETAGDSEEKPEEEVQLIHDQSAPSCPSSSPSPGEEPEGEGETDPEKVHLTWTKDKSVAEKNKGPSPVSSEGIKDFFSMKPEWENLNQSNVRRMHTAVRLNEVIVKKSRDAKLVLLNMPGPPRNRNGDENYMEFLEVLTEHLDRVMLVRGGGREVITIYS
WT yeast gro inh = growth inhibition of WT yeast, mitochondrial fusion screen; actives 2.1% (n = 190,000); mitochondrial fusion phenotypic screen, WT strain; inhibition, % at 10 µM; in the data active = inhibition above about 58%; tested in S. cerevisiae
RAM inhibit = yeast RAM network inhibition; inhibition, % at 50 µM; AID 868; actives 1.8% (n = 190,000); S. cerevisiae dse1pr::URA3 reporter, 5-FOA growth OD615, 2 d; analog-sensitive cbk1-as2 kinase mutant strain;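 active = inhibition above a set limit, 3 SD over mean compound inhibition, cut at about 8.4% in these data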;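 also: inhibition rescues growth on 5-FOA so higher OD means more RAM inhibition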
Yeast life ext = yeast lifespan extension; S. cerevisiae growth with nicotinamide, OD615; deaD strain in restrictive glucose medium; inhibition of the nicotinamide effect, % at 10 µM; actives 0.68% (n = 130,000); AID 775;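 active = inhibition above a set limit, placed 3 SD over the median of all compounds, cut at about 26% in these data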
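Measured by: optical density (absorbance) at 615 nm; System: modified budding yeast, DeaD strain; Medium: restrictive CSMM-D dextrose medium; Timing: 4 h preincubation then 48 h treatment at 30 °C.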
KCC2 secondary = KCC2 (human) modulation, secondary assay; shares compounds with KCC2 mod; HEK293-KCC2, thallium flux, FluoZin2 fluorescence; active compounds read high; normalised thallium flux (F/F0 slope) at 10 µM; actives 15% (n = 3,700); AID 1713;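 active = thallium flux slope above the same plate's solvent-only control mean plus 3 SD; inconclusive = the two replicate wells disagree; inactive = no significant difference from solvent-only control wells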
KCC2 bumet counter = thallium flux persisting under bumetanide in KCC2 cells, counter-screen secondary assay; shares compounds with KCC2 mod; HEK293-KCC2 + bumetanide/ouabain, thallium flux FluoZin2; active compounds read high; normalized thallium flux at 10 µM; actives 49% (n = 3,700); AID 1714;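 active = thallium entry rate above the same plate's blocked-transporter control wells by more than 3 SD; inconclusive = the two repeat wells disagree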;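 also: raw slope of fluorescence over initial fluorescence between 10 and 20 s after thallium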
KCC2 sec2 = KCC2 (human) modulation, second secondary assay. shares compounds with KCC2 mod. HEK293-KCC2, thallium flux FluoZin2 fluorescence; actives lie on both sides; F/F0 rise rate, 10–20 s post-thallium. normalized thallium flux at 10 µM. actives 23% (n = 3,700);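 active = thallium flux slope more than 3 SD above or below the plate's solvent-only control mean, mostly below; inconclusive = the two repeat wells disagreed; inactive = no significant shift from solvent-only controls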
HEK counter1 = parental HEK flux effect, counter-screen. shares compounds with KCC2 mod. HEK293 parental cells, thallium flux FluoZin2, ouabain; baseline-ratio fluorescence slope, 10–20 s after thallium. thallium flux rate (normalised fluorescence) at 10 µM. actives 46% (n = 3,700). AID 1716;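 active = thallium flux rate significantly above the same plate's solvent-only control wells, beyond their mean plus 3 SD; inconclusive = the two replicate wells gave conflicting results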
KCC2 ouabain = confirmation of human KCC2 modulators with ouabain; HEK293-KCC2, thallium flux FluoZin2 fluorescence; bidirectional: low = inhibitor, high = activator; shares compounds with KCC2 mod; raw Tl+ flux slope (below DMSO = inhibition, above = activation) at 10 µM; actives 48% (n = 3,700);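 active = thallium flux slope beyond 3 SD from same-plate DMSO control mean in most replicates, usually higher, sometimes lower; inconclusive = repeat tests gave conflicting results; inactive = no significant difference from controls in most replicates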;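 also: slope of initial-normalized fluorescence between seconds 10 and 20 after thallium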
HEK counter2 = counter-screen for KCC2 modulators: effect in parental HEK293 cells; thallium flux FluoZin-2 fluorescence slope; thallium flux slope at 10 µM; shares compounds with KCC2 mod; actives 33% (n = 3,700);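 active = thallium flux slope above the same plate's solvent-control mean plus 3 SD in both duplicate wells; inconclusive = duplicate wells that disagreed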;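 also: run without ouabain in cells lacking the KCC2 cotransporter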
Numbers stand for hits; i = inactive; ? = inconclusive; nt = no result given. An excerpt weighted towards active compounds, which were near 5.5% of everything screened.

SMILES	BB579 growth dn	KCC2 mod	WT yeast gro inh	RAM inhibit	Yeast life ext	KCC2 secondary	KCC2 bumet counter	KCC2 sec2	HEK counter1	KCC2 ouabain	HEK counter2
Cc1nc([N+](=O)[O-])c(Sc2nc3ccc([N+](=O)[O-])cc3[nH]2)n1Cc1ccccc1	i	i	i	i	i	nt	nt	nt	nt	nt	nt
O=C(Nc1ccccc1Cl)N1CCN(c2ccc3nnc(-c4ccccc4)n3n2)CC1	i	nt	i	i	i	nt	nt	nt	nt	nt	nt
O=C(OCc1c(Cl)cccc1Cl)c1ccncc1	i	i	i	i	i	nt	nt	nt	nt	nt	nt
CCNC(=S)N/N=C/c1cn(Cc2ccccc2F)c2ccccc12	i	i	i	i	i	nt	nt	nt	nt	nt	nt
Cc1ccc(N2C(=O)C(Cc3ccc(O)cc3)NC2=S)cc1C (stereo not drawn)	i	-3.9	i	i	i	i	i	i	i	i	i
CC1CCCN(S(=O)(=O)c2ccccc2[N+](=O)[O-])C1 (stereo not drawn)	i	i	i	i	i	nt	nt	nt	nt	nt	nt
CSCCC(=O)N1CCCC(CNC(=O)c2ccc(-c3ccccc3)cc2)C1 (stereo not drawn)	nt	-5.83	i	i	nt	i	i	0.0214	i	0.0134	i
CS(=O)(=O)N(CC(=O)N/N=C/c1cc2c(cc1Br)OCO2)c1ccccc1Br	i	5.1	i	i	i	i	i	i	i	i	i
Cc1sc2ncnc(SCC(=O)NCC(C)C)c2c1C	i	i	i	i	i	nt	nt	nt	nt	nt	nt
CC(CCc1ccccc1)NC(=O)/C=C/c1ccc(Cl)cc1 (stereo not drawn)	i	-8.08	i	i	i	i	i	i	i	i	i
O=C(Nc1ncc2c(n1)-c1ccccc1OC2)c1ccc(F)cc1	nt	i	i	i	nt	nt	nt	nt	nt	nt	nt
CC(C)(C)C1CCC(=NNC(=O)c2cc3c(s2)CCCC3)CC1 (stereo not drawn)	i	i	i	i	i	nt	nt	nt	nt	nt	nt
CCOC(=O)c1sc(-c2ccc(C)cc2)c(C#N)c1C	i	5.3	i	i	i	i	i	i	i	i	i
COc1ccc(Cl)cc1N1C(=O)CC(Sc2ccccc2N)C1=O (stereo not drawn)	nt	i	nt	nt	nt	nt	nt	nt	nt	nt	nt
O=C(N/N=C/c1ccc([N+](=O)[O-])o1)c1sc2ccccc2c1Cl	nt	17	nt	nt	nt	0.018	0.1	i	0.019	0.054	0.012
CC(=O)N(C(C)=O)N1C(=O)c2cccc3c(N4CCOCC4)ccc(c23)C1=O	nt	i	i	i	nt	nt	nt	nt	nt	nt	nt
Cc1c(C)n(C(=O)CSc2nc3ccccc3[nH]2)c2ccccc12	i	i	i	i	i	nt	nt	nt	nt	nt	nt
CCc1nnc(N2C(=N)SCC2=O)s1	nt	i	i	i	nt	nt	nt	nt	nt	nt	nt
Cc1cc(C)c2c3c(oc2n1)C(=O)N(c1cccc(Cl)c1)CC(=O)N3	nt	i	nt	nt	nt	nt	nt	nt	nt	nt	nt
CCc1c(C)sc(NC(=O)Cn2nc(C)c([N+](=O)[O-])c2C)c1C(N)=O	nt	i	i	i	nt	nt	nt	nt	nt	nt	nt
O=C1CN(C(=O)COC(=O)CCC(=O)c2ccc3c(c2)OCCO3)c2ccccc2N1	i	-4.4	i	i	i	i	i	0.024	i	i	i
C#CCCOC(=O)Nc1ccccc1	nt	i	nt	nt	nt	nt	nt	nt	nt	nt	nt
COc1ccc(-c2csc(NC(=O)c3ccccc3NS(=O)(=O)c3ccc(F)c(F)c3)n2)cc1	nt	-4.55	87.3	i	nt	0.00524	0.0111	i	?	0.0112	i
O=[N+]([O-])c1ccccc1NCCNS(=O)(=O)c1ccc(Cl)cc1	i	i	i	i	i	nt	nt	nt	nt	nt	nt
CCCn1c(N)c(C(=O)CSc2nc3ccccc3c(=O)n2Cc2ccccc2)c(=O)[nH]c1=O	nt	40	i	i	nt	0.016	0.08	i	0.026	0.054	0.012
SMILES	BB579 growth dn	KCC2 mod	WT yeast gro inh	RAM inhibit	Yeast life ext	KCC2 secondary	KCC2 bumet counter	KCC2 sec2	HEK counter1	KCC2 ouabain	HEK counter2
O=C(Cn1cnc2c(nnn2Cc2ccccc2)c1=O)c1ccc(Cl)cc1	i	-4.07	i	i	i	i	?	?	i	0.0178	i
Cc1nc(NC(C)c2ccccc2)c2c3c(sc2n1)CCC3 (stereo not drawn)	i	-6.3	i	i	i	i	i	i	i	i	i
O=C(CSc1nnc(-c2ccco2)n1Cc1ccccc1)c1ccc(F)cc1	i	-6.1	i	i	i	i	?	0.021	0.0055	0.012	?
Cc1ccc(S(=O)(=O)/C=C/c2ccccc2)cc1	i	i	i	i	i	nt	nt	nt	nt	nt	nt
COc1cc([N+](=O)[O-])ccc1NC(=S)Nc1cc(C(=O)OC(C)C)cc(C(=O)OC(C)C)c1	i	i	i	i	i	nt	nt	nt	nt	nt	nt
COc1ccc(C(c2c(C)[nH]n(C(N)=S)c2=O)C(C#N)C#N)cc1 (stereo not drawn)	i	i	i	i	nt	nt	nt	nt	nt	nt	nt
O=C(Nc1nnc(-c2ccccn2)o1)c1cccc(Cl)c1	nt	11	i	i	nt	i	0.015	i	0.021	0.027	0.022
O=c1cc(O)c2c(=O)n(Cc3ccccc3)c3ccccc3c2o1	nt	i	i	i	nt	nt	nt	nt	nt	nt	nt
Cc1ccc(CNC(=O)CCSCCC(=O)NCc2ccc(C)cc2)cc1	i	i	i	i	i	nt	nt	nt	nt	nt	nt
CNC(=S)N/N=C/c1c(C)cccc1Cl	nt	4.4	nt	nt	nt	i	0.017	i	0.0085	?	i
C=CCn1c(-c2cc3cccc(OC)c3o2)n[nH]c1=S	nt	3.7	i	i	nt	i	0.014	i	0.013	?	0.016
O=C(CCCc1nc2ccccc2s1)NCc1ccc(F)cc1	i	-3.95	i	i	i	0.0139	0.0183	i	0.0118	i	0.0124
O=c1[nH]c2cc3c(cc2cc1CN(Cc1nnnn1CC1CCCO1)C1CCCCC1)OCO3 (stereo not drawn)	i	7.43	i	i	i	i	?	0.0252	i	0.0161	?
COc1ccc(S(=O)(=O)N2c3cc(C)ccc3OCC2C(C)(C)C)cc1 (stereo not drawn)	i	nt	i	i	i	nt	nt	nt	nt	nt	nt
O=C(NCCc1nnc2ccc(NCc3cccnc3)nn12)c1ccccc1F	nt	i	i	i	nt	nt	nt	nt	nt	nt	nt
CCCCCC(=O)NC(=S)Nc1ccc(Cl)cn1	i	8.3	i	i	i	i	0.013	i	0.016	?	0.018
O=C(O)c1ccc(CSc2nnc(COc3ccc(Cl)cc3Cl)o2)cc1	i	-3.11	i	i	i	i	?	i	i	i	i
COc1ccccc1C(=O)NC1CCN(C(=S)NCCc2ccccc2)CC1	nt	-3.08	i	i	nt	i	i	0.0249	i	?	i

Assay outcomes deposited in PubChem by several laboratories.
